Most compounds without a hit are left out; they make up all but 4.7% or so of the library.
Cl transport mod = modulates chloride dependent transport by human KCC2 | Q9H2X9 | 190,000 compounds, 2.2% hits | B-score of Tl+ flux slope (higher = more flux/activation; lower = inhibition) at 10 µM | KCC2 cells, thallium flux FluoZin-2 fluorescence;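 active = thallium flux slope and its plate-corrected score both differing from the plate sample mean at a set confidence after two filtering rounds, in either direction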;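 note: slope of fluorescence scaled to starting intensity during 10 to 20 s after thallium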
Target sequence (Q9H2X9 whole entry, looked up): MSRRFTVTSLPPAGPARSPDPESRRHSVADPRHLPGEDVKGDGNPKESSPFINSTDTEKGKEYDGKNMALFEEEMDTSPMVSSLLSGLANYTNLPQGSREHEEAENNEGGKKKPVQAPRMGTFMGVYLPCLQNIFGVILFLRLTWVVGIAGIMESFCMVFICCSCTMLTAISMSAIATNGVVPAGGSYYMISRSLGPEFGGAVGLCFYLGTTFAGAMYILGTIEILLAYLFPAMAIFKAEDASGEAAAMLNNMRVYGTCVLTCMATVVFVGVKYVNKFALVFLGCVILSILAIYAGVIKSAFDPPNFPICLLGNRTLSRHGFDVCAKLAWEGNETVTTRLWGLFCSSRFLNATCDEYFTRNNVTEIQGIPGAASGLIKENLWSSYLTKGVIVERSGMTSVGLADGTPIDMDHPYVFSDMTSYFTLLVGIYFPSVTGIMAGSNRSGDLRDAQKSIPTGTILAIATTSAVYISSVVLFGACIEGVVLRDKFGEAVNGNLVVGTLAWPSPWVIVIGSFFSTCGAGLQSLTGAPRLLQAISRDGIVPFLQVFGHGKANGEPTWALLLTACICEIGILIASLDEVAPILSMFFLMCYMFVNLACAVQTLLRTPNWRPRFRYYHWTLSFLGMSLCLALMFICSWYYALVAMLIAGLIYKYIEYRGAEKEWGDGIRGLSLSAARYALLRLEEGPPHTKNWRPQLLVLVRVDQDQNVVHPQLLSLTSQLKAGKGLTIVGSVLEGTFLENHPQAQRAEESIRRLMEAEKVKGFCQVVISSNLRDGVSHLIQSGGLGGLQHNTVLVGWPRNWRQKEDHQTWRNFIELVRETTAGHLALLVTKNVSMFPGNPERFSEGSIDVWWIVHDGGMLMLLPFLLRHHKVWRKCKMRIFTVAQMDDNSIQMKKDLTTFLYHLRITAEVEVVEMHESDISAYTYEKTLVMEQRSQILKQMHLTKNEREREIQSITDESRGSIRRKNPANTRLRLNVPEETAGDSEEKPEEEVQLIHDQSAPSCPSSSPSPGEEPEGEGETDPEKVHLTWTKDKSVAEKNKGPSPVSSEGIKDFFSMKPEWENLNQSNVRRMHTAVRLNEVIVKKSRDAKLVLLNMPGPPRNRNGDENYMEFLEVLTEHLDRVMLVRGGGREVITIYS
RGS4 pot = potentiators or activators of RGS4. HEK293 M3R/inducible RGS4, carbachol calcium flux Fluo4; hits give low values. B-score at 10 µM. 310,000 compounds, 0.92% hits;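 active = B-score of the integrated calcium signal more than 4 SD below the library mean, with starting fluorescence not abnormally high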;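 note: negative B-score means reduced calcium response which marks RGS4 activation or potentiation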
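Assay system: Inducible-RGS4 HEK293 cells carrying M3 receptor | Schedule: Compound preincubation 20 min at room temperature before agonist | Signal: Kinetic calcium fluorescence imaging with Fluo4-AM dye, 2 µM | Read-out basis: B score from integrated fluorescence ratio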
MrgX1 PAM = human MrgX1 positive allosteric modulation, primary screen. Q96LB2. MrgX1-HEK293, Fluo-4 calcium flux, FDSS; hits give high values. B-score at 10 µM. 310,000 compounds, 0.63% hits. AID 588675;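 active = plate-corrected calcium response at least 3 library SD above typical, normal starting fluorescence, not activating the receptor alone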;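 note: compound read alongside a low EC10 to EC30 dose of BAM8-22 agonist; peak minus trough fluorescence over baseline measured at the second addition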
MrgX1 antagonist = human MrgX1 receptor antagonism, primary screen. Q96LB2. MRGX1-HEK293 calcium flux, Fluo-4, BAM8-22 antagonism; hits give low values. B-score at 10 µM. 310,000 compounds, 1.3% hits;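 active = calcium-response B-score plate-corrected more than 3 library SD below zero, starting fluorescence within 5 deviations, no agonist response on first addition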;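 note: peak minus trough fluorescence over baseline after final BAM8-22 challenge near maximal dose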
RGS4 inh = inhibitors of human RGS4 | P49798 | HEK293 M3R/RGS4 inducible, Fluo-4 calcium flux; hits give high values; triggered by carbachol at its EC20 | B-score at 10 µM | 310,000 compounds, 0.45% hits | AID 463165;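 active = B-score, a plate-corrected calcium signal, over three deviations above library mean, with baseline fluorescence within five deviations of library mean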;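 note: RGS4 expression induced by doxycycline in cells with stable M3 receptor; B-score is computed from the integrated fluorescence ratio over baseline after carbachol; higher B-score means a larger calcium signal and so more RGS4 inhibition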
MrgX1 ag = human MrgX1 receptor agonism, primary screen. Q96LB2. MrgX1-HEK293 cells, Fluo-4 calcium fluorescence, agonist mode; hits give high values. B-score at 10 µM. 310,000 compounds, 0.44% hits. AID 588627;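 active = calcium response B-score plate-corrected fluorescence ratio at least 3 library SD, with starting fluorescence B-score inside 5 SD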
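Test system: HEK293 cells stably expressing human MrgX1 receptor; amount: 15,000 cells per well; doses: compound delivered in addition one of three; times: overnight plating before 1 h dye loading; detection: Fluo-4 NW calcium-flux fluorescence, kinetic read; read-out basis: B-scored fluorescence response ratio; controls: positive and negative controls per plate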
Large screens that a line does not name were inactive.

C=CCOc1cccc(C2/C(=C(/O)c3ccc(Cl)cc3)C(=O)C(=O)N2CCN2CCOCC2)c1 (centres undefined)	MrgX1 antagonist -5 (no result: Cl transport mod)
O=C(Nc1cc2c3c(c1)CC(=O)N3CCC2)C1CC1	none (no result: Cl transport mod)
Cc1cc(C)c2nc(C)cc(N/N=C/c3ccc(O)cc3)c2c1	RGS4 pot -7.42 (no result: Cl transport mod)
O=S(=O)(CCSc1ccccn1)c1nc2ccccc2s1	MrgX1 ag 34
CCOC(=O)c1c(NS(=O)(=O)Cc2ccccc2)sc2c1CCCC2	Cl transport mod 144
Cc1c(CCOC(=O)c2ccccc2)sc[n+]1CC(=O)c1ccc(Br)cc1	RGS4 pot -7.9 (no result: Cl transport mod)
CN1CCN(/N=C/c2c3ccccc3c(Cl)c3ccccc23)CC1	MrgX1 PAM 9.3
CNC(=O)c1ccc(-c2sc3nc(N4CCOCC4)c4c(c3c2N)CCCC4)o1	MrgX1 PAM 12
COc1ccc(S(=O)(=O)N(CC(=O)NC2CC2)Cc2ccccc2)cc1	none (no result: Cl transport mod)
CCS(=O)(=O)C1=NSC2=NC(=O)/C(=C\c3ccc(OC(=O)c4ccco4)c(OC)c3)C(=N)N21	MrgX1 PAM 28 (no result: Cl transport mod)
CC(C)CC(=O)Nc1cc2c3c(c1)C(C)C(=O)N3CCC2 (centres undefined)	none (no result: Cl transport mod)
O=C(/C=C/c1ccco1)NCC(=O)N/N=C/c1ccc(Cl)cc1	MrgX1 antagonist -5
C=CCn1c(=S)[nH]c2sc3c(c2c1=O)CCC3	Cl transport mod 31 (no result: MrgX1 PAM, MrgX1 antagonist, MrgX1 ag)
CCOc1ccc(S(=O)(=O)N2CCCC(C(=O)NC3CCCC3)C2)cc1 (centres undefined)	none (no result: Cl transport mod)
CC(=O)N1Cc2ccccc2CC1C(=O)NCc1ccccc1F (centres undefined)	none (no result: Cl transport mod)
COc1cccc(CNc2nnnn2C)c1	none (no result: Cl transport mod)
CC(C)(C)c1ccc(/C=N/NC(=O)C[n+]2ccccc2)cc1	RGS4 pot -7.13 (no result: Cl transport mod)
CCOC(=O)C1=C(Cc2ccc(C)cc2)C(=O)c2ccccc2C1=O	MrgX1 ag 86.1
CCCc1n[nH]c2c1C(=O)CC(C)(C)C2	none
CC(C)Oc1ccc(OCCCN2CCCCCC2)cc1	RGS4 pot -7.21 (no result: Cl transport mod)
C/C(=N\OCc1nc2ccccc2c(=O)n1/N=C/c1cc([N+](=O)[O-])ccc1O)c1ccccc1	MrgX1 PAM 7.3
CCCN1CCN(CCCNC(=O)c2cc3c(=O)oc4ccc(C)cc4c3s2)CC1	none (no result: Cl transport mod)
COc1cccc(/C=N/n2c(-c3cccs3)n[nH]c2=S)c1	Cl transport mod 24
Cc1ccc(-c2nn(CC(=O)N3CCOCC3)c(=O)c3ccccc23)cc1S(=O)(=O)N(C)C	none
CCCCN1CC[C@H]2C=CC[C@@H](C(=O)NCc3ccc(OC)cc3)[C@H]2C1=O	none (no result: Cl transport mod)
CCCOC(=O)CCCCC1SCC(NC(=O)OC)C1NC(=O)OC (centres undefined)	MrgX1 antagonist -8.14
Cc1ccc(CNc2nc3ccccc3n2C)o1	none (no result: Cl transport mod)
CC(Oc1ccc(F)cc1)C(=O)Nc1cccc(-c2nn[nH]n2)c1 (centres undefined)	none (no result: Cl transport mod)
CCOC(=O)N1CCN(C(=O)c2cc3c(-c4cccc(OC)c4)nn(C)c3s2)CC1	RGS4 pot -7.1 (no result: Cl transport mod)
O=C(CN1C(=O)c2ccccc2C1=O)Oc1ccc(F)cc1	none (no result: Cl transport mod)
O=C(CCNS(=O)(=O)c1ccc(Br)cc1)NC1CCCCC1	none
CC(=O)Nc1cccc(NC(=O)CSc2ncc(C(=O)Nc3ccccc3)c(=O)n2C)c1	RGS4 inh 5.76 (no result: Cl transport mod)
O=C(c1cnn2c(C(F)F)cc(-c3ccccc3)nc12)N1CCN(Cc2ccc3c(c2)OCO3)CC1	none (no result: Cl transport mod)
COc1cc(/C=C2\C(=N)N3N=CSC3=NC2=O)cc(Br)c1OC(=O)c1ccco1	MrgX1 ag 34
CCOC(=O)C1=C(O)c2ccccc2C(=O)/C1=C\c1ccc(CC)cc1	MrgX1 antagonist -5.96 (no result: Cl transport mod)
CCc1ccc2c(c1)c(N=NC1=NC(=O)CS1)c(O)n2CC	RGS4 inh 5 (no result: Cl transport mod)
O=c1[nH]c(=O)n(-c2cc(Br)c(O)c(Br)c2)cc1Br	none (no result: Cl transport mod)
CC(=O)Nc1cccc(NC(=O)CSc2ncc(-c3ccc(Cl)cc3)n2Cc2ccco2)c1	RGS4 pot -8.6
N#Cc1c(NC(=O)c2ccc(Cn3cc(Br)cn3)o2)sc2c1CCCCC2	none
CCOC(=O)C1C(=O)C=C(c2ccc(Br)cc2)CC1c1ccco1 (centres undefined)	MrgX1 antagonist -5.74
O=C(NCCCN1CCCC1=O)c1ccc(S(=O)(=O)Nc2cccc(C(F)(F)F)c2)cc1	none (no result: Cl transport mod)
CN(C)c1ccc(/C=N/N(CCO)C2=NS(=O)(=O)c3ccccc32)cc1	RGS4 pot -7.9 (no result: Cl transport mod)
COc1ccc(CCNC(=O)CSc2nnc3ccc(-c4ccccn4)nn23)cc1	none (no result: Cl transport mod)
Cc1ccc(/C=N/NC(=O)Cc2cccn2C)s1	MrgX1 PAM 6.5
O=C(O)C1(S(=O)(=O)c2ccc(Cl)cc2)CCC1	none (no result: Cl transport mod)
Cc1c(C(=O)N2CCC[C@H]2C(N)=O)oc2c(F)cccc12	none (no result: Cl transport mod)
O=C1CC(c2ccc(Cl)c([N+](=O)[O-])c2)c2ccc3ccccc3c2N1 (centres undefined)	MrgX1 antagonist -7.55
COc1ccc2c(c1)c1nc3ccccc3nc1n2Cc1ccc(OC(C)C)c(OC)c1	MrgX1 antagonist -6.7
COC(=O)CN1C(=O)[C@H]2[C@@H](/C=C/c3ccccc3)N3C(=O)CN(Cc4ccccc4)C(=O)[C@@]3(C)[C@H]2C1=O	none (no result: Cl transport mod)
Cc1ccccc1NC(=O)c1c(Cl)nc(C)c(Cl)c1C	none
CC(C)Sc1nc(N2CCCC2)c2c(c1C#N)CC(C)(C)OC2	RGS4 pot -7.2
CC(=O)c1ccc(OC(=O)C2c3ccccc3Oc3ccccc32)cc1	none
O=C(NCc1ccncc1)C(=O)Nc1nc(C23CC4CC(CC(C4)C2)C3)cs1	none
CC(C)c1ccccc1OCC(=O)Nc1ccccc1C(=O)N1CCOCC1	none (no result: Cl transport mod)
CC(C)[C@H]1C(=O)Nc2ccccc2N1C(=O)N[C@@H](Cc1ccccc1)C(=O)N[C@H](C(=O)O)c1ccccc1	none (no result: Cl transport mod)
O=C(O)c1ccc(CSc2nc(-c3ccc(Cl)cc3)cc(C(F)(F)F)n2)cc1	RGS4 pot -7.51
COc1ccccc1N1C(=N)S/C(=C\c2ccc(-c3ccccc3C(=O)O)o2)C1=O	MrgX1 PAM 11
CCN(CC)S(=O)(=O)c1cc(NC(=O)c2cccc(N3C(=O)CCC3=O)c2)ccc1Cl	none (no result: Cl transport mod)
CC1CCN(C2=NN3C(=N)/C(=C\c4ccc(OC(=O)c5ccco5)cc4)C(=O)N=C3S2)CC1	none (no result: Cl transport mod)
O=C(O)c1cc(S(=O)(=O)NC(Cc2c[nH]c3ccccc23)C(=O)O)ccc1Cl (centres undefined)	none (no result: Cl transport mod)
CCn1c(-c2csc3ccccc23)n[nH]c1=S	none
CC(C)c1ccc(OCCCCN2CCCCC2)cc1	none (no result: Cl transport mod)
CCCc1nc2ccc(NC(=O)c3ccco3)cc2c(=O)n1Cc1ccc(Cl)cc1	MrgX1 antagonist -6.7
